According to paper PMC4121111 (Clinical cancer research : an official journal of the …, 2014):

Assays:
[1] = target: T1, GRPR (Homo sapiens, UniProt P30550); experiment: Cell binding study by FACS, PC3 cells; assay type: cell-based; details: 3×10^5 cells, 3 pmoles agent in PBS, 15 min, 4 °C, triplicates
Summary of the method: (§1)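 Cell lines came from ATCC and were grown per supplier instructions. 3×10^5 cells were incubated with 3 pmoles dye-peptide conjugate in PBS for 15 min at 4 °C, and cell fluorescence was measured. A scrambled-peptide conjugate served as control. For PC3 only, specificity was tested by co-incubation with bombesin (1.5×10−11 to 1.5×10−8 moles). Triplicates.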

[2] = Blood metabolism in living mice; assay type: in vivo
[3] = target: GRPR in PC3 tumors (Homo sapiens, UniProt P30550); experiment: Photoacoustic imaging of GRPR in PC3 tumors in mice; assay type: in vivo; details: 30 to 60 minutes post injection of 10 nmol
Summary of the method: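 Eight-week-old male nude mice carried flank PC3 xenografts (3 million cells, tumors 0.5–0.7 cm). Imaging used photoacoustic CT at 750 nm (100 views, 100 pulses/view) before and 30 and 60 min after tail-vein injection of 10 nmol agent in 200 µL PBS pH 7.4. The scrambled-peptide control group had n=4 and the active group n=6. 3D filtered back-projection; standard deviation.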

[4] = target: T1, GRPR; experiment: Cell binding study by FACS, LNCaP cells; assay type: cell-based; details: 3×10^5 cells, 3 pmoles agent in PBS, 15 min, 4 °C, triplicates
Summary of the method: as §1

[5] = test system: GRPR; details: cited from earlier work

T1 sequence (P30550 whole entry): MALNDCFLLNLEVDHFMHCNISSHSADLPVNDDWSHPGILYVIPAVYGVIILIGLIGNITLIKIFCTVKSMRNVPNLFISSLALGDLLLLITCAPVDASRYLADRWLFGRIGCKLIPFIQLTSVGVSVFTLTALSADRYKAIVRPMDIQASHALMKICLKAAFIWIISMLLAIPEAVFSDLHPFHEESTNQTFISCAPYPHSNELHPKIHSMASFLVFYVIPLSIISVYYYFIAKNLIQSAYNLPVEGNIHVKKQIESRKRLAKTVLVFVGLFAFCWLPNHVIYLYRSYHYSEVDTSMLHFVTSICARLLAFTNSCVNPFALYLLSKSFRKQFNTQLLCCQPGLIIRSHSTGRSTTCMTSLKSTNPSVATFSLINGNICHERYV
Sequence of GRPR in PC3 tumors (P30550 whole entry): as above

Substance	binding to PC3 cells (cell fluorescence) [1]	blood lifetime [2]	level present in blood at 60 minutes postinjection ([2]; HPLC)	composition in mouse blood at 30 minutes post injection (HPLC) ([2]; blood, 30 minutes post injection, HPLC, three mice)	proteolysis in mouse blood ([2]; blood, 30 minutes postinjection, HPLC)	composition in mouse blood at one hour post injection (HPLC) ([2]; blood, 60 minutes post injection, HPLC)	course of tumor photoacoustic signal over time [3]	binding to LNCaP cells (cell fluorescence) [4]	binding affinity [5]	functional activity [5]
GGGHdFGWStaAQLV-NH2 [CAA3G-740]	did not show appreciable binding	–	–	–	–	–	–	–	–	–
GGGdFQWAVGHStaL-NH2 [AA3G-740]	intense labeling	short blood lifetime	low level	major peak observed in blood at 30 minutes post injection was of the parent	no indication of proteolysis	intact agent was still the major component	increased over time	minimal binding	–	–
dFQWAVGHStaL-NH2	–	–	–	–	–	–	–	–	high affinity binding	antagonist activity
